Tests used:
[1] = system: Hepatitis C virus; test: Antiviral activity against Hepatitis C virus Con1 Bart79I genotype 1b expressing YFP infected in human Huh7.5 cells assessed as NS5A S2204I mutant synthesis at 10 uM after 72 hrs by FACS analysis (reference value: 52.2%); assay type: functional, Hepacivirus hominis, subtype 1b Con1 Bart79I, Huh-7
Outline: (§1)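 Huh7.5 cells stably carrying Bart79I-YFP subgenomic replicon (G418 selection), treated with DMSO or compound. Dose series over 5 days (120 h), or 10 M with sampling at 24, 48, 72 h. Cells washed, resuspended in PBS, and NS5A-YFP-positive cells counted by FACS. EC50 and T1/2 taken from response curves.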

[2] = system: Hepatitis C virus; test: Antiviral activity against Hepatitis C virus Con1 Bart79I genotype 1b expressing NS5A S2204I mutant infected in human Huh7.5 cells assessed as inhibition of viral RNA replication at 10 uM by real time qRT-PCR analysis; assay type: functional, organism-based; conditions: Hepacivirus hominis, subtype 1b Con1 Bart79I, Huh-7, TDE = time-dependent effect
Outline: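 Huh7.5 cells stably carrying Bart79I genotype 1b subgenomic replicon (G418 750 mg/ml selection, 3 weeks), 3×10⁵ cells/well with DMSO or compound. Dose series over 72 h, or 10 M for increasing periods. Viral and host GAPDH RNA measured by real-time qRT-PCR. EC50 and T1/2 taken from response curves of triplicate experiments.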

[3] = Cytotoxicity against human Huh7.5 cells assessed as cell viability after 72 hrs by MTT assay; assay type: cell-based, Huh-7
[4] = system: Hepatitis C virus; test: Antiviral activity against Hepatitis C virus JFH-1 J6 genotype 2a infected in human Huh7.5 cells assessed as inhibition of viral RNA replication after 72 hrs by luciferase reporter gene assay; assay type: functional, organism-based, Hepacivirus hominis; conditions: subtype 2a JFH1 J6, Huh-7, 72 h
[5] = Ratio of antiviral activity against Hepatitis C virus Con1 Bart79I genotype 1b expressing NS5A S2204I mutant infected in human Huh7.5 cells assessed as time required for reducing viral RNA level by half to antiviral activity against Hepatitis C virus JFH-1 J6 genotype 2a infected in human Huh7.5 cells assessed as time required for reducing viral RNA level by half; assay type: functional, Huh-7
[6] = system: Hepatitis C virus; test: Antiviral activity against Hepatitis C virus Con1 Bart79I genotype 1b expressing YFP infected in human Huh7.5 cells assessed as NS5A S2204I mutant synthesis at 5 uM after 120 hrs by FACS analysis (reference value: 66%); assay type: functional, Hepacivirus hominis, subtype 1b Con1 Bart79I, Huh-7; outline: as §1
[7] = system: Hepatitis C virus; test: Antiviral activity against Hepatitis C virus Con1 Bart79I genotype 1b infected in human Huh7.5 cells assessed as inhibition of NS5A S2204I mutant synthesis at 10 uM by Western blot analysis; assay type: functional, organism-based; conditions: Hepacivirus hominis, subtype 1b Con1 Bart79I, Huh-7, TDE = time-dependent effect
Outline: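 Bart79I replicon Huh7.5 cells, 1.5×10⁵/well, treated with DMSO or compound. Dose series for 5 days (120 h), or 10 M for 24, 48, 72 h. Lysed in RIPA with protease inhibitors and protein quantified by Bradford. NS5A and β-actin measured by Western blot, with NS5A normalized to β-actin. EC50 and T1/2 taken from response curves.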

[8] = system: Hepatitis C virus; test: Antiviral activity against Hepatitis C virus JFH-1 J6 genotype 2a infected in human Huh7.5 cells assessed as inhibition of viral core synthesis after 120 hrs by Western blot analysis; assay type: functional, organism-based
Outline: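 J6/JFH1 RNA-transfected Huh7.5 cells, 1.5 × 10⁵ per well, given DMSO or increasing concentrations for 120 h. RIPA lysates with protease inhibitors, protein by Bradford; HCV core and β-actin by Western blot, core normalised to β-actin. EC50 from dose-response.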

[9] = Selectivity index, ratio of CC50 for human Huh7.5 cells to EC50 for Hepatitis C virus JFH-1 J6 genotype 2a infected in human Huh7.5 cells; assay type: toxicity, cell-based, Huh-7; conditions: read-out: Ratio CC50/EC50
[10] = system: Hepatitis C virus; test: Antiviral activity against Hepatitis C virus JFH-1 J6 genotype 2a infected in human Huh7.5 cells assessed as inhibition of viral RNA replication at 10 uM by real time qRT-PCR analysis; assay type: functional, organism-based; conditions: Hepacivirus hominis, subtype 2a JFH1 J6, Huh-7, TDE = time-dependent effect
Outline: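 J6/JFH1 RNA-transfected Huh7.5 cells held at 10 µM compound for increasing periods; HCV and host GAPDH RNA measured by real-time qRT-PCR. Triplicates, mean ± SD; T1/2 for halving viral RNA from the time-response curve.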

[11] = system: Hepatitis C virus; test: Antiviral activity against Hepatitis C virus Con1 Bart79I genotype 1b expressing YFP infected in human Huh7.5 cells assessed as NS5A S2204I mutant synthesis at 10 uM after 24 hrs by FACS analysis (reference value: 52.2%); assay type: functional, Hepacivirus hominis, subtype 1b Con1 Bart79I, Huh-7; outline: as §1
[12] = system: Hepatitis C virus; test: Antiviral activity against Hepatitis C virus Con1 Bart79I genotype 1b expressing YFP infected in human Huh7.5 cells assessed as time required for reducing viral core level by half at 10 uM by FACS analysis; assay type: functional, organism-based; conditions: Hepacivirus hominis, subtype 1b Con1 Bart79I, Huh-7, in the assay text read “viral NS5A-YFP level” for “viral core level”
Outline: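 Huh7.5 cells stably carrying Bart79I-YFP subgenomic replicon (G418 750 mg/ml selection), exposed to compound at 10 µM; cells harvested at 24, 48, 72 h, washed, resuspended in PBS, NS5A-YFP-positive cell percentage read by FACS. T1/2 taken from the time-response curve.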

[13] = Inhibition of recombinant HCV N-terminal hexahistidine-tagged NS5B Cdelta21 RdRp expressed in Escherichia coli assessed as incorporation of [alpha-32P]-UTP in RNA after 2 hrs by autoradiographic analysis; set-up: species or system Hepacivirus hominis
Outline: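 N-terminal His6-tagged recombinant HCV NS5B from E. coli, primer-dependent elongation with poly(A) template (1 µg) and oligo(U)20 (10 pmol). Buffer: 50 mM Tris-HCl pH 7.5, 50 mM NaCl, 100 mM K glutamate, 2 mM MgCl2, 1 mM DTT, RNase inhibitor, UTP plus [α-³²P]UTP. Increasing compound concentrations; IC50 from dose-response curve.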

[14] = system: Hepatitis C virus; test: Antiviral activity against Hepatitis C virus JFH-1 J6 genotype 2a infected in human Huh7.5 cells assessed as time required for reducing viral core level by half at 10 uM by Western blot analysis; assay type: functional, organism-based; conditions: Hepacivirus hominis, subtype 2a JFH1 J6, Huh-7
Outline: (§2)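 J6/JFH1 RNA-transfected Huh7.5 cells on 10 µM compound, lysed at 24, 48, 72 h. HCV core and β-actin probed by Western blot, core intensity normalised to β-actin; T1/2 from the time-response curve.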

[15] = system: Hepatitis C virus; test: Antiviral activity against Hepatitis C virus Con1 Bart79I genotype 1b expressing YFP infected in human Huh7.5 cells assessed as NS5A S2204I mutant synthesis at 1 uM after 120 hrs by FACS analysis (reference value: 66%); assay type: functional, Hepacivirus hominis, subtype 1b Con1 Bart79I, Huh-7; outline: as §1
[16] = system: Hepatitis C virus; test: Antiviral activity against Hepatitis C virus JFH-1 J6 genotype 2a infected in human Huh7.5 cells assessed as inhibition of viral core synthesis at 10 uM by Western blot analysis; assay type: functional, organism-based; conditions: Hepacivirus hominis, subtype 2a JFH1 J6, Huh-7, TDE = time-dependent effect; outline: as §2
[17] = system: Hepatitis C virus; test: Antiviral activity against Hepatitis C virus Con1 Bart79I genotype 1b expressing YFP infected in human Huh7.5 cells assessed as inhibition of NS5A S2204I mutant synthesis at 10 uM by FACS analysis; assay type: functional, organism-based; conditions: Hepacivirus hominis, subtype 1b Con1 Bart79I, Huh-7, TDE = time-dependent effect; outline: as §1

C/C(=C\c1c[nH]c2ccc(C#N)cc12)C(=O)Nc1ccc(C(C)(C)C)cc1
Activity [1]: 0.6%
inhibition [2]: tde
CC50 at 72 h [3]: 61800 nM
EC50 [4]: 1100 nM
EC90 [4]: 2100 nM
Ratio [5]: 1.8
Activity [6]: 0.7%
inhibition [7]: tde
inhibition ([8]; Hepacivirus hominis, subtype 2a JFH1 J6, Huh-7): Dose-dependent effect
EC50 ([8]; subtype 2a JFH1 J6, Huh-7, 120 h): 2000 nM
selectivity ratio [9]: 56.9
inhibition [10]: tde
Activity [11]: 32.2%
T1/2 [12]: 31.8 h
IC50 [13]: 292 nM
T1/2 [14]: 19.6 h
Activity [15]: 38.4%
inhibition [16]: tde
inhibition [17]: tde
